Consider 62 compounds from ChEMBL document CHEMBL2057177, “Analogues of fenarimol are potent inhibitors of Trypanosoma cruzi and are efficacious in a murine model of Chagas disease” (J Med Chem, 2012).

For series [1], the system named is Trypanosoma cruzi. The series can be described thus: Antitrypanosomal activity against trypomastigotes of Trypanosoma cruzi Tulahuen expressing the beta- galactosidase gene infected rat L6 cells after 96 hrs. Format: functional, organism-based. The note with it: L6, 96 h. The essentials:
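Tulahuén trypomastigotes expressing β-galactosidase, maintained by serial passage in L6 cells. L6 cells seeded and left 24 h at 37 °C, 5% CO2, then infected at MOI 3 for 48 h. Compound exposure 96 h, benznidazole control. CPRG with 0.3% Nonidet P-40 added, absorbance at 530 nm after 4−6 h. IC50 taken from % inhibition curve; mean of at least two assays.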

Series [2] deals with L6. The series can be described thus: Cytotoxicity against rat L6 cells after 72 hrs by Alamar Blue assay. In kind it is cell-based. To be noted: L6, 72 h. The method, boiled down: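 L6 rat skeletal myoblasts in RPMI 1640 with 10% FBS. Exposed to compound for 72 h, seven-point serial dilutions in triplicate. Alamar Blue read at 570 and 630 nm. IC50 is the mean of at least two assays; podophyllotoxin used as control.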
(In general: Resazurin is reduced to fluorescent resorufin, in cell work by metabolically active cells.)

Series [3] can be described thus: Kinetic solubility of the compound at pH 6.5 by nephelometric analysis. In kind it is physicochemical. The note with it: buffer, read-out: Kinetic_solubility.
Series [4] is described as follows: Plasma concentration in Swiss mouse at 20 mg/kg, po after 1 hr. Format: ADME, organism-based. Details: dose 20 mg/kg, route oral. The essentials: (§1)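 Nonfasted male Swiss outbred mice (23.8–39.9 g), fed throughout. Dosed by oral gavage as solution or suspension in aqueous vehicle. Plasma assayed by LC-MS against blank-plasma standards after acetonitrile precipitation; LLOQ 0.001–0.015 μM.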

Series [5] is described as follows: Plasma concentration in Swiss mouse at 20 mg/kg, po after 8 hrs. In kind it is ADME, organism-based. Details: dose 20 mg/kg, route oral. The essentials: as §1
Series [6] deals with CYP3A4/5 (Homo sapiens, UniProt P08684+P20815). The series can be described thus: Inhibition of CYP3A4/5 in human liver microsomes. In kind it is ADME, Microsome. A general note: Liver microsomes are a subcellular fraction often used to study metabolism.
A short description of series [7]: Plasma concentration in Swiss mouse at 20 mg/kg, po after 24 hrs. Format: ADME, organism-based. Set-up: dose 20 mg/kg, route oral.
Series [8] is described as follows: Plasma concentration in Swiss mouse at 100 mg/kg, po after 1 hr. Format: ADME, organism-based. Set-up: dose 100 mg/kg, route oral. The method, boiled down:
(§2)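 Nonfasted male Swiss Outbred mice weighing 23.8−39.9 g, with food and water freely available, dosed by oral gavage as an aqueous solution or suspension. Plasma proteins precipitated with acetonitrile and compound quantified by LC-MS against standards made in blank mouse plasma. Lower limit of quantitation 0.001−0.015 μM.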

Series [9] is described as follows: Plasma concentration in Swiss mouse at 100 mg/kg, po after 8 hrs. In kind it is ADME, organism-based. Set-up: dose 100 mg/kg, route oral. The essentials: as §2

pIC50: −log10 of the molar value. Values after ≈ are worked out from the molar mass of the structure shown.

As a reminder, the pIC50 is the IC50 on a negative log10 scale, so that one unit is a factor of ten. Read a high pIC50 as a low IC50. For the compound `OC(c1ccc(Cl)cc1)(c1ccc(C(F)(F)F)cc1)c1cncnc1` (racemic), the pIC50 in [1] is 6.71; in series [2], 4.18.
As to `OC(c1ccc(Cl)cc1)(c1ccncn1)c1ccccc1Cl` (racemic), in series [2], the pIC50 was < 4.00.
For `OC(c1ccc(Cl)cc1)(c1cccnc1)c1cccc(F)c1` (racemic), the figures for the pIC50 in series [1] and in series [2] were 7.00 and 4.18, respectively.
The matching figures for `N#Cc1ccc(C(O)(c2ccc(Cl)cc2)c2cccnc2)cc1` (racemic): 7.15 and < 4.00.
Regarding `N#Cc1ccc(C(O)(c2ccc(C(F)(F)F)cc2)c2cccnc2)c(F)c1` (racemic), the pIC50 is 8.70 in series [1] and 5.39 in series [6]. The solubility kinetic in series [3] turned out to be 6.3 µg/mL (≈ 16.9 µM). For the same compound, the concentration at 1 h in series [4] came to 1400 nM. In series [5], this compound displayed a concentration at 8 h of 300 nM. In series [7], the concentration at 24 h worked out at 50 nM.
For the compound `OC(c1ccc(Cl)cc1)(c1cccnc1)c1cnc(Cl)s1` (racemic), the pIC50 in series [2] was < 4.00.
Take `OC(c1ccc(C(F)(F)F)cc1)(c1cccnc1)c1ccc(Cl)cc1F` (racemic): the pIC50 in [1] is 8.70; in [2], < 4.00; in [6], 5.85. Also, the solubility kinetic in [3] is < 1.6 µg/mL. Moreover, the concentration at 1 h in series [4] turned out to be 1240 nM. In series [5], this compound had a concentration at 8 h of 230 nM. The compound further came in with a concentration at 24 h in series [7] of 3 nM.
On to `OC(c1ccc(Cl)cc1)(c1cccnc1)c1ccc(Cl)cc1F` (racemic), for which the pIC50 was 8.00 in [1], 4.23 in [2] and 6.05 in series [6]. Besides, the solubility kinetic in series [3] stood at 1.6 µg/mL (≈ 4.6 µM).
Take `CC(C)Oc1ccc(C(O)(c2ccc(C(F)(F)F)cc2)c2cccnc2)cc1` (racemic): the pIC50 is 8.40 in series [1] and 5.85 in [6]. Moreover, the solubility kinetic in [3] came out at 1.6 µg/mL (≈ 4.13 µM).
On to `OC(c1ccc(Cl)cc1)(c1cccnc1)c1ccccc1C(F)(F)F` (racemic), for which the pIC50 in series [1] is 6.92.
In the case of `OC(c1ccc(Cl)cc1)(c1cccnc1)c1ccsc1` (racemic), the pIC50 in [2] is < 4.00.
Regarding `OC(c1ccc(Cl)cc1)(c1ccc(Cl)cc1)c1cncnc1`, the pIC50 in series [1] is 6.66.
As for `OC(c1ccc(Cl)cc1)(c1cccnc1)c1nccs1` (racemic), in series [2], the pIC50 is < 4.00.
Regarding `COc1cccc(C(O)(c2ccc(Cl)cc2)c2cccnc2)c1` (racemic), the pIC50 in [1] is 7.22.
Consider `NC(=O)c1cccc(C(O)(c2cccnc2)c2ccc(Cl)cc2F)c1` (racemic), for which the pIC50 in series [1] was 7.60; in series [2], < 4.00; in [6] it was 5.41. In addition, the solubility kinetic in series [3] came out at 50 µg/mL (≈ 140 µM). In addition, the concentration at 1 h in series [4] turned out to be 10500 nM. The compound also yielded a concentration at 8 h in series [5] of 440 nM. In addition, the concentration at 24 h in [7] came out at 6 nM.
Take `Clc1ccc(C(c2cncnc2)c2ccccc2Cl)cc1` (racemic): in [2], the pIC50 was < 4.00.
In turn, `OC(c1ccc(Cl)cc1)(c1cccnc1)c1cccc(C(F)(F)F)c1` (racemic) gave a pIC50 in series [1] of 7.15.
Still for that read-out and setting: the result for `OC(c1ccc(Cl)cc1)(c1ccc(Cl)cc1)c1cccnc1` reads 7.02.
In the case of `OC(c1ccc(Cl)cc1)(c1ccccn1)c1ccccc1Cl` (racemic), the pIC50 in [1] is 4.57; in series [2] it was < 4.00.
In turn, `CC(C)Oc1ccccc1C(O)(c1ccc(Cl)cc1)c1cccnc1` (racemic) showed a pIC50 in [2] of 4.32.
In turn, `OC(c1ccc(Cl)cc1)(c1cccnc1)c1ccccc1Br` (racemic) showed a pIC50 in series [1] of 7.15.
For the compound `CC(C)Oc1ccc(C(O)(c2cccnc2)c2cnc(Cl)nc2)cc1` (racemic), the pIC50 in series [1] was 6.52; in series [2] it was < 4.00.
As for `OC(c1ccc(Cl)cc1)(c1cccnc1)c1ccccc1Cl` (racemic), in [3], the solubility kinetic came to 3.1 µg/mL (≈ 9.39 µM). This compound also showed a pIC50 in series [6] of 6.22.
As for `NC(=O)c1ccc(C(O)(c2ccc(C(F)(F)F)cc2)c2cccnc2)cc1` (racemic), the pIC50 in [2] is < 4.00.
In the case of `NC(=O)c1cccc(C(O)(c2ccc(C(F)(F)F)cc2)c2cccnc2)c1` (racemic), the pIC50 in [1] is 7.15; in series [2], < 4.00.
The compound `CN(C)c1ccc(C(O)(c2ccc(C(F)(F)F)cc2)c2cccnc2)cc1` (racemic) had a pIC50 in [1] of 8.22.
In the case of `OC(c1ccc(Cl)cc1)(c1cccnc1)c1cncs1` (racemic), in series [2], the pIC50 was < 4.00.
For the compound `Cc1ccc(C(O)(c2ccc(Cl)cc2)c2cncnc2)cc1` (racemic), the pIC50 in series [1] was 7.62.
`OC(c1ccc(Cl)cc1)(c1cccnc1)c1ccc(Br)cc1F` (racemic): the pIC50 in [1] is 7.59; in series [2], 4.10.
Compound `COc1ccc(C(O)(c2ccc(Cl)cc2)c2cccnc2)cc1` (racemic) had a negative-log IC50 (pIC50) in series [1] of 7.40.
On the same count and under the same terms, the result for `N#CC(c1ccc(Cl)cc1)(c1cccnc1)c1ccccc1Cl` (racemic) reads 7.30.
With `N#Cc1ccc(C(O)(c2ccc(Cl)cc2)c2cccnc2)c(F)c1` (racemic), in series [2], the pIC50 was < 4.00.
In the case of `Clc1ccc(C(c2ccc(Cl)cc2)c2cccnc2)cc1`, the pIC50 in series [1] was 7.10; in [2], 4.07.
The matching figures for `CC(C)Oc1cccc(C(O)(c2ccc(Cl)cc2)c2cccnc2)c1` (racemic): 7.09 and 4.17.
On to `CC(C)Oc1ccc(C(O)(c2ccc(Cl)cc2)c2cccnc2)cc1` (racemic), for which the values for the negative logarithm of the IC50 (pIC50) in series [1] and in series [6] were 8.70 and 5.72, respectively. In [3], the solubility kinetic was determined as 1.6 µg/mL (≈ 4.52 µM). The concentration at 1 h in [8] was 9600 nM. The compound further yielded a concentration at 8 h in series [9] of 600 nM.
Turning to `OC(c1ccc(Cl)cc1)(c1cnccn1)c1ccccc1Cl` (racemic), the pIC50 in [2] is < 4.00.
The same measure, in the same setting: the result for `OC(c1ccc(Cl)cc1)(c1cncnc1)c1ccccc1F` (racemic) reads < 4.00.
Same read-out and setting: the result for `N#Cc1cccc(C(O)(c2ccc(Cl)cc2)c2cccnc2)c1` (racemic) reads < 4.00.
Turning to `OC(c1ccc(Cl)cc1)(c1cccnc1)c1ccc(F)cc1F` (racemic), the pIC50 in [1] is 7.80.
The same measure, in the same setting: the result for `Clc1ccc(C(c2ccc(Cl)cc2)c2cncnc2)cc1` reads 6.17.
On to `OC(c1cccnc1)(c1cccs1)c1ccc(Cl)cc1F` (racemic), for which the pIC50 in series [1] was 8.30; in [2] it was < 4.00.
`Nc1ncc(C(O)(c2ccc(Cl)cc2)c2cccnc2)s1` (racemic): the results for the pIC50 in [1] and in series [2] were 6.59 and 4.25, respectively.
Regarding `[O-][n+]1cncc(C(O)(c2ccc(Cl)cc2)c2ccccc2Cl)c1` (racemic), the pIC50 in [2] was < 4.00.
`NC(c1ccc(Cl)cc1)(c1cccnc1)c1ccccc1Cl` (racemic) gave a pIC50 in [1] of 7.05.
In series [1], `OC(c1ccc(Cl)cc1)(c1ccc(C(F)(F)F)cc1)c1cccnc1` (racemic) gave a pIC50 of 8.10. This pIC50 lies 1.05 log units higher than the previous one.
With `OC(c1ccc(Cl)cc1)(c1ncccn1)c1ccccc1Cl` (racemic), the pIC50 in series [2] is < 4.00.
Turning to `OC(c1ccc(Cl)cc1)(c1cccnc1)c1ccccc1F` (racemic), the pIC50 was 7.46 in [1] and < 4.00 in series [2].
As for `Cc1ccccc1C(O)(c1ccc(Cl)cc1)c1cccnc1` (racemic), the pIC50 in series [2] is 4.09.
Same read-out and setting: the result for `OC(c1ccc(Cl)cc1)(c1cncnc1)c1cccc(F)c1` (racemic) reads < 4.00.
Compound `CC(C)C(=O)Nc1ncc(C(O)(c2ccc(Cl)cc2)c2cccnc2)s1` (racemic) showed a pIC50 in series [1] of 7.68.
As for `OC(c1ccc(Cl)cc1)(c1cccnc1)c1cncnc1` (racemic), the pIC50 in [2] was < 4.00; in [6], 5.30. For the same compound, the solubility kinetic in series [3] is > 100 µg/mL. This compound also had a concentration at 1 h in series [4] of 300 nM. In addition, the concentration at 8 h in [5] was < 2 nM.
In the case of `COC(c1ccc(Cl)cc1)(c1cccnc1)c1ccccc1Cl` (racemic), the pIC50 in [1] is 7.05; in series [2], 4.23.
For the compound `CC(C)Oc1ccc(C(O)(c2ccc(Cl)cc2)c2cccnc2)c(F)c1` (racemic), the pIC50 in series [1] was 7.59; in series [2], 4.24.
The matching figures for `CC(C)Oc1ncc(C(O)(c2ccc(Cl)cc2)c2cccnc2)cn1` (racemic): 7.22 and < 4.00.
`CC(C)CNC(c1ccc(Cl)cc1)(c1cccnc1)c1ccccc1Cl` (racemic) showed a pIC50 in series [1] of 6.22.
`OC(c1ccc(C(F)(F)F)cc1)(c1cccnc1)c1cc2ccccc2s1` (racemic) had a pIC50 in series [1] of 7.70. This pIC50 is 1.48 log units higher than that of the compound before.
As for `CC(C)Oc1ccc(C(O)(c2cccnc2)c2ccc(Cl)cc2F)cc1` (racemic), the pIC50 is 9.00 in series [1] and 5.96 in series [6]. Besides, in series [3], the solubility kinetic came to 1.6 µg/mL (≈ 4.3 µM).
Regarding `CS(=O)(=O)Nc1ccc(C(O)(c2ccc(Cl)cc2)c2cccnc2)cc1` (racemic), the pIC50 is 7.52 in [1] and < 4.00 in series [2].
In series [1], `Cc1ccc(C(O)(c2ccc(OC(C)C)cc2)c2cccnc2)c(F)c1` (racemic) gave a pIC50 of 8.52.
Regarding `CC(C)c1ccc(C(O)(c2ccc(C(F)(F)F)cc2)c2cccnc2)cc1` (racemic), the pIC50 in series [1] is 8.70; in [2], 4.25.
`OC(c1ccc(Br)cc1)(c1ccc(C(F)(F)F)cc1)c1cccnc1` (racemic) gave a negative-log IC50 (pIC50) in series [1] of 7.70.
The same measure, in the same setting: the result for `OC(c1ccc(C(F)(F)F)cc1)(c1ccc(C(F)(F)F)cc1)c1cccnc1` reads 7.82.
